Results from ChEMBL document CHEMBL4411279, “Synthesis of new chalcone-based homoserine lactones and their antiproliferative activity evaluation” (Eur J Med Chem, 2019).
Activity calls are given as the source filed them. The rule behind the calls is not given here.

Legend:
MCF7 = assay: Antiproliferative activity against human MCF7 cells after 72 hrs by MTT assay; assay type: functional, cell-based; details: MCF7, 72 h
Outline: (§1)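 Cells seeded 3,000/well, after 24 h medium replaced with compound at 64, 32, 16, 8, 4, 2, 1, 0.5 µM; 72 h exposure, MTT read-out at 570 nm; IC50 given as mean ± SD.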

MGC-803 = assay: Antiproliferative activity against human MGC803 cells after 72 hrs by MTT assay; assay type: functional, cell-based; details: MGC-803, 72 h; outline: as §1
DU-145 [1] = assay: Antiproliferative activity against human DU145 cells after 72 hrs by MTT assay; assay type: functional, cell-based; details: DU-145, 72 h; outline: as §1
PC-3 = assay: Antiproliferative activity against human PC3 cells after 72 hrs by MTT assay; assay type: functional, cell-based; details: PC-3, 72 h; outline: as §1
DU-145 [2] = assay: Inhibition of colony formation in human DU145 cells after 21 days by crystal violet staining-based assay; assay type: functional, cell-based
Outline: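 DU145 seeded 4000/well, grown 4 days, then medium with compound at various concentrations for 21 days; PBS washed, fixed in 4% paraformaldehyde, stained with 0.1% crystal violet; colonies (>10 cells) counted; inhibition = (1 − treated/control colonies) × 100%.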

DU-145 [3] = assay: Growth inhibition of human DU145 cells at 2.5 uM by MTT assay; assay type: functional, cell-based; details: TDE = time-dependent effect
Outline: (§2)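 DU145 growth inhibition measured by MTT; time course at 24, 48 and 72 h; combination arm used recombinant TRAIL at 100 ng/mL together with compound (2.5 or 5.0 µM); mean ± SD, experiment repeated three times, Student's t test.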

DU-145 [4] = assay: Induction of apoptosis in human DU145 cells assessed as cell rounding at 5 uM after 24 hrs by Hoechst 33258 staining-based fluorescence microscopic analysis; assay type: functional
Outline: (§3)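 DU145 seeded 1×10^5/well, adhered overnight, treated 24 h with compound alone or combined with TRAIL; stained with Hoechst 33258 for 30 min in the dark; nuclear morphology examined by fluorescence microscopy.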

DU-145 [5] = assay: Growth inhibition of human DU145 cells at 2.5 uM after 24 to 48 hrs by MTT assay; assay type: functional, cell-based; outline: as §2
DU-145 [6] = assay: Growth inhibition of human DU145 cells at 2.5 uM after 72 hrs in presence of TRAIL by MTT assay relative to control; assay type: functional; details: DU-145, 72 h, read-out: GI; outline: as §2
DU-145 [7] = assay: Induction of apoptosis in human DU145 cells assessed as chromatin shrinkage at 5 uM after 24 hrs by Hoechst 33258 staining-based fluorescence microscopic analysis; assay type: functional, cell-based; outline: as §3
DU-145 [8] = assay: Induction of apoptosis in human DU145 cells assessed as formation of apoptotic bodies at 5 uM after 24 hrs by Hoechst 33258 staining-based fluorescence microscopic analysis; assay type: functional, cell-based; outline: as §3
DU-145 [9] = assay: Induction of apoptosis in human DU145 cells assessed as cell rounding at 5 uM after 24 hrs in presence of TRAIL by Hoechst 33258 staining-based fluorescence microscopic analysis; assay type: functional; outline: as §3
DU-145 [10] = assay: Induction of apoptosis in human DU145 cells assessed as chromatin shrinkage at 5 uM after 24 hrs in presence of TRAIL by Hoechst 33258 staining-based fluorescence microscopic analysis; assay type: functional, cell-based; outline: as §3
DU-145 [11] = assay: Induction of apoptosis in human DU145 cells assessed as formation of apoptotic bodies at 5 uM after 24 hrs in presence of TRAIL by Hoechst 33258 staining-based fluorescence microscopic analysis; assay type: functional, cell-based; outline: as §3
DU-145 [12] = assay: Induction of apoptosis in human DU145 cells assessed as viable cells at 5 uM after 24 hrs by Annexin V-FITC/propidium iodide staining-based high content screening assay (reference value: 97.9%); assay type: functional; details: DU-145, 24 h, read-out: Activity
Outline: (§4)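 DU145 seeded 3×10^5/well, grown 24 h, treated 24 h with compound alone or plus TRAIL; harvested, stained with Annexin V-FITC/PI per kit protocol, quantified by high content screening; mean ± SD of three experiments.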

DU-145 [13] = assay: Induction of apoptosis in human DU145 cells assessed as early apoptotic cells at 5 uM after 24 hrs by Annexin V-FITC/propidium iodide staining-based high content screening assay (reference value: 0.3%); assay type: functional; outline: as §4
DU-145 [14] = assay: Induction of apoptosis in human DU145 cells assessed as late apoptotic cells at 5 uM after 24 hrs by Annexin V-FITC/propidium iodide staining-based high content screening assay (reference value: 0.2%); assay type: functional; outline: as §4
DU-145 [15] = assay: Induction of apoptosis in human DU145 cells assessed as necrotic cells at 5 uM after 24 hrs by Annexin V-FITC/propidium iodide staining-based high content screening assay (reference value: 1.6%); assay type: functional; outline: as §4
DU-145 [16] = assay: Induction of apoptosis in human DU145 cells assessed as viable cells at 5 uM after 24 hrs in presence of TRAIL by Annexin V-FITC/propidium iodide staining-based high content screening assay (reference value: 97.9%); assay type: functional; details: DU-145, 24 h, read-out: Activity; outline: as §4
DU-145 [17] = assay: Induction of apoptosis in human DU145 cells assessed as early apoptotic cells at 5 uM after 24 hrs in presence of TRAIL by Annexin V-FITC/propidium iodide staining-based high content screening assay (reference value: 0.3%); assay type: functional; outline: as §4
DU-145 [18] = assay: Induction of apoptosis in human DU145 cells assessed as late apoptotic cells at 5 uM after 24 hrs in presence of TRAIL by Annexin V-FITC/propidium iodide staining-based high content screening assay (reference value: 0.2%); assay type: functional; outline: as §4
DU-145 [19] = assay: Induction of apoptosis in human DU145 cells assessed as necrotic cells at 5 uM after 24 hrs in presence of TRAIL by Annexin V-FITC/propidium iodide staining-based high content screening assay (reference value: 1.6%); assay type: functional; outline: as §4
DU-145 [20] = assay: Induction of apoptosis in human DU145 cells assessed as increase in caspase-3/7 activity at 2.5 to 10 uM after 24 hrs by Caspase-Glo 3/7 assay; assay type: functional, cell-based
Outline: (§5)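 DU145 treated 24 h with compound alone or with TRAIL (100 ng/mL); caspase-3/7 activity measured by Caspase-Glo 3/7 luminescent protocol relative to untreated control; three independent experiments, mean ± SD, Student's t test.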

DU-145 [21] = assay: Induction of apoptosis in human DU145 cells assessed as increase in caspase-3/7 activity at 5 uM after 24 hrs in presence of TRAIL by Caspase-Glo 3/7 assay relative to control; assay type: functional; outline: as §5

Q: Which results are given for O=C(COc1ccc(C(=O)/C=C/c2ccccc2Cl)cc1)N[C@H]1CCOC1=O?
A: IC50 (MCF7): 17.4 µM; IC50 (MGC-803): 27.1 µM; IC50 (DU-145 [1]): 3.24 µM; IC50 (PC-3): 4.61 µM; inhibition (DU-145 [2]): Dose-dependent effect; growth inhibition (GI) (DU-145 [3]): Tde; Activity (DU-145 [4]): Active; Activity (DU-145 [5]): Active; inhibition of growth at 2.5 µM (DU-145 [6]): 50%; Activity (DU-145 [7]): Active; Activity (DU-145 [8]): Active; Activity (DU-145 [9]): Active; Activity (DU-145 [10]): Active; Activity (DU-145 [11]): Active; viability at 5 µM (DU-145 [12]): 90.1%; Activity (DU-145 [13]): 6.4%; Activity (DU-145 [14]): 1.7%; Activity (DU-145 [15]): 1.7%; viability at 5 µM (DU-145 [16]): 84.8%; Activity (DU-145 [17]): 13.4%; Activity (DU-145 [18]): 1.7%; Activity (DU-145 [19]): 0.1%; Activity (DU-145 [20]): Active; fold change (FC) (DU-145 [21]): 3
